Key:
Ecdysone receptor [1] = biological target: T1, Ecdysone receptor (Choristoneura fumiferana, UniProt O77240); assay: Dose affording 50% of maximum transactivation for ecdysone receptor from Choristoneura fumiferana (CfEcR) and a luciferase reporter gene in CHO cells; format: functional, cell-based
T1 sequence (O77240 whole entry): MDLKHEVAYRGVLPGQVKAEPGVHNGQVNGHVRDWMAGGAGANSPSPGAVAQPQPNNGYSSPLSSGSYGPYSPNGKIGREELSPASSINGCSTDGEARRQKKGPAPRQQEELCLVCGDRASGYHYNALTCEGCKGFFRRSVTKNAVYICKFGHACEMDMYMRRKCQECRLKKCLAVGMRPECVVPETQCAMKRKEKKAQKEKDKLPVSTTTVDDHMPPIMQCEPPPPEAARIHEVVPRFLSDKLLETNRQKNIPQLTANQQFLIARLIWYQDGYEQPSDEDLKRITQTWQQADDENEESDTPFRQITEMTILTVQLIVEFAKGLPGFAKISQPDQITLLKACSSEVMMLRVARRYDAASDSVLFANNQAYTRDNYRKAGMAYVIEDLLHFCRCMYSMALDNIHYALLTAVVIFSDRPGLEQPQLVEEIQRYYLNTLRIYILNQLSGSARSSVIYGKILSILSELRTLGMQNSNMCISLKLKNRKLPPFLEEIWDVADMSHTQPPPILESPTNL
How it was run: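 CHO cells stably carrying GAL4 DBD(1-147)-CfEcR(DEF) and VP16-bRXR-LmUSP chimera cassettes (Zeocin selection), plus GAL4 RE-luciferase reporter (clone 27-63, hygromycin). Cells plated at 2.5 × 10⁴ cells mL⁻¹. DMSO ligand stocks diluted 300-fold; 8 concentrations, 33 to 0.01. Luciferase read 48 h after treatment. Value is the dose giving 50% of maximum transactivation.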

[2] = biological target: T2, Ecdysone receptor (Choristoneura fumiferana) (UniProt O77240); assay: Ratio of maximum level of gene expression (ecdysone receptor and luciferase gene) of compound to maximum level of gene expression with GSTM-E expressed as RMFI; format: functional
T2 sequence (whole entry): T1 sequence (O77240 whole entry)
How it was run: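 CHO clone 27-63 stably carries GAL4 DBD–CfEcR(DEF) plus VP16–RXR/LmUSP chimera, selected with Zeocin. A GAL4-RE luciferase reporter was added and selected with hygromycin. Cells plated at 2.5 × 10⁴ cells/mL. DMSO ligand stocks diluted 300-fold, tested at 8 concentrations from 33 to 0.01. Luciferase measured 48 h after treatment. RMFI is maximum expression relative to that of the standard agonist control.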

Ecdysone receptor [3] = biological target: T3, Ecdysone receptor (Bombyx mori, UniProt P49881); assay: Dose affording 50% of maximum transactivation for ecdysone receptor from Bombyx mori (BmEcR) and a beta-galactosidase reporter gene in HEK293 cell-line; format: functional, cell-based
T3 sequence (P49881 whole entry): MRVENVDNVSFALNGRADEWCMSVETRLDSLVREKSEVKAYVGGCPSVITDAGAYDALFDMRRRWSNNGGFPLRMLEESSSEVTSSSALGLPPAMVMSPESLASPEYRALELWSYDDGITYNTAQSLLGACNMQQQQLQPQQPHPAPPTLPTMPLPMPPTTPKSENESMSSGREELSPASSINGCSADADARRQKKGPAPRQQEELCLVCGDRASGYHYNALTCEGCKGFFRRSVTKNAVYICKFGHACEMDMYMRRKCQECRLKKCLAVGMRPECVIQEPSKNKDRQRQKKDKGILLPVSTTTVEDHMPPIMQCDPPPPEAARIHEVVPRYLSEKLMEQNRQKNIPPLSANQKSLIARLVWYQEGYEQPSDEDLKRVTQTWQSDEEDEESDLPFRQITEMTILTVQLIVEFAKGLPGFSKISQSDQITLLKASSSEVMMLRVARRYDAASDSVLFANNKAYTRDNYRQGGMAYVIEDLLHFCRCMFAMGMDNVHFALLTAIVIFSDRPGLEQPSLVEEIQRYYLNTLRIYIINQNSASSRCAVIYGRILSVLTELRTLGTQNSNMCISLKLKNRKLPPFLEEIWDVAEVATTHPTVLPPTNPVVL
How it was run: (§1)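 HEK-293 clone Z3 stably expressing BmEcR with a β-galactosidase reporter, selected with G418 (450) and puromycin (100 ng/mL). Cells seeded at 2.5 × 10⁴ cells/mL and held 24 h at 37 °C in 5% CO₂. Ligands came from 10 mM DMSO stocks diluted […] in medium, with final DMSO 0.03%. Bioluminescent β-gal read at 48 h, room temperature. Fold induction is treated RLU over DMSO RLU. EC50 is the dose giving 50% of maximum transactivation. RMFI is maximum expression relative to that of the standard agonist control.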

[4] = biological target: T4, Ecdysone receptor (Bombyx mori) (UniProt P49881); assay: Ratio of maximum level of gene expression (ecdysone receptor and beta-galactosidase receptor) of compound to maximum level of gene expression with GSTM-E expressed as RMFI; format: functional; how it was run: as §1
T4 sequence (whole entry): T3 sequence (P49881 whole entry)

CCc1c(OC)cccc1C(=O)NN(C(=O)c1cc(C)cc(C)c1)C(C)(C)C
EC50 (Ecdysone receptor [1]): 0.41 µM
Ratio [2]: 1
EC50 (Ecdysone receptor [3]): 0.25 µM
Ratio [4]: 1

COc1cccc(C(=O)NC2(C(=O)c3cc(C)cc(C)c3)CCS(=O)(=O)CC2)c1C
EC50 (Ecdysone receptor [1]): 30 µM
Ratio [2]: 0.04
EC50 (Ecdysone receptor [3]): 15 µM
Ratio [4]: 0.1

COc1ccccc1C(=O)C1(NC(=O)c2cccc(OC)c2C)CCCCCC1
EC50 (Ecdysone receptor [1]): 3.36 µM
Ratio [2]: 0.66
EC50 (Ecdysone receptor [3]): 1.94 µM
Ratio [4]: 0.78

CCc1ccc(C(=O)NC2(C(=O)c3cc(C)cc(C)c3)CCCCC2)cc1
EC50 (Ecdysone receptor [3]): 1.51 µM
Ratio [4]: 0.63

COc1cccc(C(=O)NC(C)(C)C(=O)c2cc(C)cc(C)c2)c1C
EC50 (Ecdysone receptor [1]): 41.9 µM
Ratio [2]: 0.29
EC50 (Ecdysone receptor [3]): 10 µM
Ratio [4]: 0.17

CCc1c(C(=O)NC2(C(=O)c3cc(C)cc(C)c3)CCCCC2)ccc2c1OCCO2
EC50 (Ecdysone receptor [1]): 0.39 µM
Ratio [2]: 0.91
EC50 (Ecdysone receptor [3]): 0.74 µM
Ratio [4]: 0.89

COc1cccc(C(=O)NC2(C(=O)c3cc(C)cc(C)c3)CCOCC2)c1C
EC50 (Ecdysone receptor [1]): 10 µM
Ratio [2]: 0.96
EC50 (Ecdysone receptor [3]): 10 µM
Ratio [4]: 0.18

COc1ccccc1C(=O)C1(NC(=O)c2cccc(OC)c2C)CCCCC1
EC50 (Ecdysone receptor [1]): 1.03 µM
Ratio [2]: 0.71
EC50 (Ecdysone receptor [3]): 0.98 µM
Ratio [4]: 0.84

Cc1cc(C)cc(C(=O)C2(NC(=O)c3ccc4c(c3C)OCO4)CCCCC2)c1
EC50 (Ecdysone receptor [1]): 3.22 µM
Ratio [2]: 0.91
EC50 (Ecdysone receptor [3]): 3.68 µM
Ratio [4]: 0.81

COc1cccc(C(=O)NC2(C(=O)c3cc(C)cc(C)c3)CC2)c1C
EC50 (Ecdysone receptor [1]): 33.3 µM
Ratio [2]: 0.09
EC50 (Ecdysone receptor [3]): 20.4 µM
Ratio [4]: 0.22

CCC(CC)(NC(=O)c1cccc(OC)c1C)C(=O)c1cc(C)cc(C)c1
EC50 (Ecdysone receptor [1]): 6.23 µM
Ratio [2]: 0.54
EC50 (Ecdysone receptor [3]): 4.53 µM
Ratio [4]: 0.61

CCc1c(OC)cccc1C(=O)NC1(C(=O)c2cc(C)cc(C)c2)CCCCC1
EC50 (Ecdysone receptor [1]): 1.25 µM
Ratio [2]: 0.89
EC50 (Ecdysone receptor [3]): 1.81 µM
Ratio [4]: 0.85

COc1ccccc1C(=O)C1(NC(=O)c2cccc(OC)c2C)CCCC1
EC50 (Ecdysone receptor [1]): 6.61 µM
Ratio [2]: 0.67
EC50 (Ecdysone receptor [3]): 5.16 µM
Ratio [4]: 0.7

COc1cccc(C(=O)NC2(C(=O)c3cc(C)cc(C)c3)CCC2)c1C
EC50 (Ecdysone receptor [1]): 10 µM
Ratio [2]: 0.89
EC50 (Ecdysone receptor [3]): 8.52 µM
Ratio [4]: 0.69

COc1cccc(C(=O)NC2(C(=O)c3cc(C)cc(C)c3)CCCCC2)c1C
EC50 (Ecdysone receptor [1]): 1.11 µM
Ratio [2]: 0.96
EC50 (Ecdysone receptor [3]): 1.41 µM
Ratio [4]: 0.99

COc1cccc(C(=O)NC2(C(=O)c3cc(C)cc(C)c3)CCSCC2)c1C
EC50 (Ecdysone receptor [1]): 1.8 µM
Ratio [2]: 0.85
EC50 (Ecdysone receptor [3]): 1.6 µM
Ratio [4]: 0.98

COc1cccc(C(=O)NC2(C(=O)c3cc(C)cc(C)c3)CCCCCC2)c1C
EC50 (Ecdysone receptor [1]): 2.97 µM
Ratio [2]: 0.88
EC50 (Ecdysone receptor [3]): 1.61 µM
Ratio [4]: 0.69

COc1cccc(C(=O)NN(C(=O)c2cc(C)cc(C)c2)C(C)(C)C)c1C [METHOXYFENOZIDE]
EC50 (Ecdysone receptor [1]): 0.28 µM
Ratio [2]: 1.02
EC50 (Ecdysone receptor [3]): 0.1 µM
Ratio [4]: 1.03

COc1cccc(C(=O)NC2(C(=O)c3cc(C)cc(C)c3)CCCC2)c1C
EC50 (Ecdysone receptor [1]): 1.91 µM
Ratio [2]: 0.86
EC50 (Ecdysone receptor [3]): 1.87 µM
Ratio [4]: 0.85
